Assay [1] in a line: Cytotoxicity against human PC3 cells assessed as cell viability at 100 nM after 72 hrs by tryphan blue staining-based microscopy (reference value: 95 to 98 %). The format is functional. To be noted: PC-3, 72 h, read-out: Activity.
Assay [2] has as its system SK-MEL-28. Description: Antiproliferative activity against human SK-MEL-28 cells assessed as reduction in cell viability at 5 to 50 uM after 72 hrs by MTT assay. The format is functional, cell-based. The procedure, abridged: (§1)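 Cells plated, compound added after 24 h (DMSO dilution into culture medium), in triplicate; after 72 h, MTT added for 4 h. Controls were cells in medium alone; blanks were medium-only wells. Viability expressed as percent of viable cells versus control, mean of at least three independent assays.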
In general terms: Formazan colour is commonly taken as a measure of viable cells.

Assay [3] deals with SK-MEL-5. Description: Antiproliferative activity against human SK-MEL-5 cells assessed as reduction in cell viability at 5 to 50 uM after 72 hrs by MTT assay. The format is functional, cell-based. The essentials: as §1
Assay [4] has as its system PC-3. Description: Antiproliferative activity against human PC3 cells assessed as reduction in cell viability at 0.5 to 100 uM after 72 hrs by MTT assay. The format is functional, cell-based. The procedure, abridged: as §1
For assay [5], the system named is SK-MEL-28. Description: Cell cycle arrest in human SK-MEL-28 cells assessed as accumulation of cells with 4N DNA at 5 uM after 96 hrs by propidium iodide staining-based FACS analysis. The format is functional. (Flow cytometry measures light scatter and fluorescence of single cells or particles in a stream.)
Assay [6] concerns SK-MEL-5. Description: Reduction in cyclin D1 protein level in human SK-MEL-5 cells at 5 uM after 24 hrs by RT-PCR analysis relative to control. Type of assay: functional, cell-based.
Assay [7] can be described thus: Cytotoxicity against human PC3 cells assessed as cell viability at 5 uM after 72 hrs by tryphan blue staining based microscopy (reference value: 95 to 98 %). Type of assay: functional. To be noted: PC-3, 72 h, read-out: Activity.
The subject of assay [8] is PC-3. Description: Reduction in cyclin D1 protein level in human PC3 cells at 5 uM after 24 hrs by RT-PCR analysis relative to control. Type of assay: functional, cell-based.
Assay [9] deals with SK-MEL-5. Description: Cell cycle arrest in human SK-MEL-5 cells assessed as accumulation of cells with 4N DNA at 5 uM after 96 hrs by propidium iodide staining-based FACS analysis. The format is functional.
For assay [10], the system named is SK-MEL-28. Description: Cell cycle arrest in human SK-MEL-28 cells assessed as accumulation at G2/M phase at 5 uM after 24 hrs by propidium iodide staining-based FACS analysis. The format is functional.
Assay [11] is described as follows: Cell cycle arrest in human PC3 cells assessed as accumulation at G2/M phase at 5 uM after 24 hrs by propidium iodide staining-based FACS analysis. The format is functional. To be noted: PC-3.
Assay [12] concerns SK-MEL-28. Description: Reduction in cyclin D1 mRNA expression in human SK-MEL-28 cells at 5 uM after 24 hrs by RT-PCR analysis relative to control.
Assay [13] deals with SK-MEL-5. Description: Cell cycle arrest in human SK-MEL-5 cells assessed as accumulation at G2/M phase at 5 uM after 24 hrs by propidium iodide staining-based FACS analysis. Type of assay: functional.
A short description of assay [14]: Cell cycle arrest in human PC3 cells assessed as accumulation of cells with 4N DNA at 5 uM after 96 hrs by propidium iodide staining-based FACS analysis. Type of assay: functional. To be noted: PC-3.

Activity calls are given as the source filed them. The calls are words filed in the database; no cut-off is given here.

For the compound `CC(=O)O[C@@]12CO[C@@H]1C[C@H](O)[C@@]1(C)C(=O)[C@H](O)C3=C(C)[C@@H](OC(=O)[C@H](O)[C@@H](NC(=O)OC(C)(C)C)c4ccccc4)C[C@@](O)([C@@H](OC(=O)c4ccccc4)[C@H]21)C3(C)C` [DOCETAXEL ANHYDROUS], in [1], the viability at 0.1 µM was 32%.

For the compound `CC(=O)NC1=NN(C(C)=O)C(C)(c2cccnc2)S1` (stereo not given), the result in the assay with SK-MEL-28 [2] and in the assay with SK-MEL-5 [3] was Active.

Consider `CC(=O)NC1=NN(C(C)=O)C(C)(c2ccccn2)S1` (stereo not given), for which the outcome in the assay on PC-3 [4] was Active.

Turning to `CCCCC1(CC)SC(NC(=O)CC)=NN1C(=O)CC` (stereo not given), in the assay with PC-3 [4], the outcome was Active.

For `CCC1(c2ccccc2)SC(NC(C)=O)=NN1C(C)=O` (stereo not given), the outcome in the assay with SK-MEL-28 [5], in the assay with SK-MEL-5 [6], with PC-3 [4], in the assay with PC-3 [8], in the assay with SK-MEL-5 [9] and in the assay on SK-MEL-28 [10] was Active. The result (in assay [11]; in the assay with SK-MEL-28 [12]; in the assay with SK-MEL-5 [13]; in assay [14]; in the assay with SK-MEL-28 [2]; in the assay on SK-MEL-5 [3]) was Active. In addition, the viability at 5 µM in assay [7] stood at 18%.

`C=CCCC1(C)SC(NC(=O)CC)=NN1C(=O)CC` (stereo not given): the result in the assay with SK-MEL-28 [2] and with SK-MEL-5 [3] was Active.

`CC(=O)NC1=NN(C(C)=O)C(C)(c2ccccc2)S1` (stereo not given): the result in the assay on SK-MEL-28 [5], in the assay with SK-MEL-5 [6], in the assay with PC-3 [4], in the assay on PC-3 [8], in the assay on SK-MEL-5 [9] and with SK-MEL-28 [10] was Active. In addition, the outcome (in [11]; in the assay on SK-MEL-28 [12]; with SK-MEL-5 [13]; in assay [14]; in the assay on SK-MEL-28 [2]; in the assay on SK-MEL-5 [3]) was Active. Besides, the viability at 5 µM in assay [7] was 25%.

On to `CC1(c2ccccc2)SC(NC(=O)C(Cl)Cl)=NN1C(=O)C(Cl)Cl` (stereo not given), for which the outcome in the assay with PC-3 [4], in the assay with SK-MEL-28 [2] and with SK-MEL-5 [3] was Active.

Consider `CC(=O)NC1=NN(C(C)=O)C(C)(c2cccs2)S1` (stereo not given), for which the result in the assay on PC-3 [4] was Active.

For the compound `CC(=O)NC1=NN(C(C)=O)C(C)(c2ccc(OC(C)=O)cc2)S1` (stereo not given), the outcome in the assay on PC-3 [4] was Active.

`CC(=O)NC1=NN(C(C)=O)C(C)(c2cc(F)ccc2F)S1` (stereo not given): in the assay with PC-3 [4], the outcome was Active.

In the case of `CCC(=O)NC1=NN(C(=O)CC)C(CC)(c2ccccc2)S1` (stereo not given), the outcome with PC-3 [4] was Active.
